Like-named read-outs stand apart in the source and are kept apart here.
Legend:
[1] = assay type: in vivo, BALB/c mice; conditions: for clearance: CL
[2] = Plasma protein binding by rapid equilibrium dialysis; assay type: in vitro ADME; conditions: BALB/c, mouse
Procedure, shortened: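 Rapid equilibrium dialysis: freshly spiked BALB/c mouse plasma against PBS, 37 °C for 24 h. Test compound at 300–100,000 ng/mL with <0.1% final organic solvent, triplicate. Fraction unbound in plasma determined from chamber concentrations.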

[3] = clinical; cited from earlier work
[4] = test system: breast cancer resistance protein (Bcrp/Abcg2); conditions: on the BBB; cited from earlier work
[5] = BALB/c, mouse, bone marrow, iv, 20 mg/kg
[6] = BALB/c, mouse, brain, iv, 20 mg/kg
[7] = BALB/c, mouse, draining lymph node, iv, 20 mg/kg
[8] = BALB/c, mouse, esophagus, iv, 20 mg/kg
[9] = BALB/c, mouse, fat, iv, 20 mg/kg
[10] = BALB/c, mouse, heart, iv, 20 mg/kg
[11] = BALB/c, mouse, kidney, iv, 20 mg/kg
[12] = BALB/c, mouse, liver, iv, 20 mg/kg
[13] = BALB/c, mouse, lung, iv, 20 mg/kg
[14] = BALB/c, mouse, non-draining lymph node, iv, 20 mg/kg
[15] = BALB/c, mouse, plasma, iv, 20 mg/kg
[16] = BALB/c, mouse, red blood cells (RBC), iv, 20 mg/kg
[17] = BALB/c, mouse, skeletal muscle, iv, 20 mg/kg
[18] = BALB/c, mouse, small intestine, iv, 20 mg/kg
[19] = BALB/c, mouse, spinal cord, iv, 20 mg/kg
[20] = BALB/c, mouse, spleen, iv, 20 mg/kg
[21] = BALB/c, mouse, thymus, iv, 20 mg/kg
[22] = BALB/c, mouse, tumor (CT26), iv, 20 mg/kg
[23] = plasma, 20 mg/kg IV-ext, tumor-bearing mice
[24] = unchanged drug, 20 mg/kg IV-ext, tumor-bearing mice

AUC(0-inf) [1, 5]: 1110 µg·h/mL
Cmax [1, 5]: 164000 ng/mL
Kp [1, 5]: 74.5
Tmax [1, 5]: 60 min
AUC(0-t) ([1]; BALB/c, mouse, bone marrow, iv, 20 mg/kg, AUC0-t, 20 mg/kg IV, 0–1440 min): 1060 µg·h/mL
AUC(0-inf) [1, 6]: 4.52 µg·h/mL
Cmax [1, 6]: 627 ng/mL
Kp [1, 6]: 0.297
Tmax [1, 6]: 15 min
AUC(0-t) ([1]; BALB/c, mouse, brain, iv, 20 mg/kg, AUC0-t, 20 mg/kg IV, 0–1440 min): 4.23 µg·h/mL
AUC(0-inf) [1, 7]: 87 µg·h/mL
Cmax [1, 7]: 12900 ng/mL
Kp [1, 7]: 5.7
Tmax [1, 7]: 60 min
AUC(0-t) ([1]; BALB/c, mouse, draining lymph node, iv, 20 mg/kg, AUC0-t, 20 mg/kg IV, 0–1440 min): 80.3 µg·h/mL
AUC(0-inf) [1, 8]: 46.7 µg·h/mL
Cmax [1, 8]: 12100 ng/mL
Kp [1, 8]: 3.07
Tmax [1, 8]: 30 min
AUC(0-t) ([1]; BALB/c, mouse, esophagus, iv, 20 mg/kg, AUC0-t, 20 mg/kg IV, 0–1440 min): 43.6 µg·h/mL
AUC(0-inf) [1, 9]: 25.2 µg·h/mL
Cmax [1, 9]: 4280 ng/mL
Kp [1, 9]: 1.59
Tmax [1, 9]: 5 min
AUC(0-t) ([1]; BALB/c, mouse, fat, iv, 20 mg/kg, AUC0-t, 20 mg/kg IV, 0–1440 min): 22.6 µg·h/mL
AUC(0-inf) [1, 10]: 86.5 µg·h/mL
Cmax [1, 10]: 31600 ng/mL
Kp [1, 10]: 5.64
Tmax [1, 10]: 5 min
AUC(0-t) ([1]; BALB/c, mouse, heart, iv, 20 mg/kg, AUC0-t, 20 mg/kg IV, 0–1440 min): 81.2 µg·h/mL
AUC(0-inf) [1, 11]: 873 µg·h/mL
Cmax [1, 11]: 117000 ng/mL
Kp [1, 11]: 57.7
Tmax [1, 11]: 5 min
AUC(0-t) ([1]; BALB/c, mouse, kidney, iv, 20 mg/kg, AUC0-t, 20 mg/kg IV, 0–1440 min): 821 µg·h/mL
AUC(0-inf) [1, 12]: 387 µg·h/mL
Cmax [1, 12]: 79800 ng/mL
Kp [1, 12]: 25.5
Tmax [1, 12]: 5 min
AUC(0-t) ([1]; BALB/c, mouse, liver, iv, 20 mg/kg, AUC0-t, 20 mg/kg IV, 0–1440 min): 363 µg·h/mL
AUC(0-inf) [1, 13]: 216 µg·h/mL
Cmax [1, 13]: 45200 ng/mL
Kp [1, 13]: 13.9
Tmax [1, 13]: 5 min
AUC(0-t) ([1]; BALB/c, mouse, lung, iv, 20 mg/kg, AUC0-t, 20 mg/kg IV, 0–1440 min): 198 µg·h/mL
AUC(0-inf) [1, 14]: 116 µg·h/mL
Cmax [1, 14]: 20700 ng/mL
Kp [1, 14]: 7.79
Tmax [1, 14]: 30 min
AUC(0-t) ([1]; BALB/c, mouse, non-draining lymph node, iv, 20 mg/kg, AUC0-t, 20 mg/kg IV, 0–1440 min): 111 µg·h/mL
AUC(0-inf) [1, 15]: 15.1 µg·h/mL
Cmax [1, 15]: 13300 ng/mL
Kp [1, 15]: 1
Tmax [1, 15]: 5 min
Vd [1, 15]: 11.7 L/kg
half-life [1, 15]: 367 min
AUC(0-t) ([1]; BALB/c, mouse, plasma, iv, 20 mg/kg, AUC0-t, 20 mg/kg IV-ext, tumor-bearing mice): 14.2 µg·h/mL
AUC(0-t) ([1]; BALB/c, mouse, plasma, iv, 20 mg/kg, AUC0-t, 20 mg/kg IV, 0–1440 min): 14.2 µg·h/mL
AUC(0-t) ([1]; BALB/c, mouse, plasma, iv, 20 mg/kg, AUC0–360, plasma, 20 mg/kg IV-ext, tumor-bearing mice): 9.85 µg·h/mL
clearance ([1]; BALB/c, mouse, plasma, iv, 20 mg/kg, calculated using AUC0-∞, 20 mg/kg IV-ext, tumor-bearing mice): 22.1 mL/min/kg
clearance ([1]; BALB/c, mouse, plasma, iv, 20 mg/kg, calculated using AUC0–360, 20 mg/kg IV-ext, tumor-bearing mice): 33.8 mL/min/kg
AUC(0-inf) [1, 16]: 5.87 µg·h/mL
Cmax [1, 16]: 1690 ng/mL
Kp [1, 16]: 0.389
Tmax [1, 16]: 5 min
AUC(0-t) ([1]; BALB/c, mouse, red blood cells (RBC), iv, 20 mg/kg, AUC0-t, RBC, 20 mg/kg IV, 0–1440 min): 5.53 µg·h/mL
AUC(0-inf) [1, 17]: 41.7 µg·h/mL
Cmax [1, 17]: 9950 ng/mL
Kp [1, 17]: 2.77
Tmax [1, 17]: 15 min
AUC(0-t) ([1]; BALB/c, mouse, skeletal muscle, iv, 20 mg/kg, AUC0-t, Sk. Muscle, 20 mg/kg IV, 0–1440 min): 39.4 µg·h/mL
AUC(0-inf) [1, 18]: 209 µg·h/mL
Cmax [1, 18]: 31300 ng/mL
Kp [1, 18]: 12.7
Tmax [1, 18]: 15 min
AUC(0-t) ([1]; BALB/c, mouse, small intestine, iv, 20 mg/kg, AUC0-t, 20 mg/kg IV, 0–1440 min): 181 µg·h/mL
AUC(0-inf) [1, 19]: 2.15 µg·h/mL
Cmax [1, 19]: 307 ng/mL
Kp [1, 19]: 0.14
Tmax [1, 19]: 15 min
AUC(0-t) ([1]; BALB/c, mouse, spinal cord, iv, 20 mg/kg, AUC0-t, 20 mg/kg IV, 0–1440 min): 2 µg·h/mL
AUC(0-inf) [1, 20]: 306 µg·h/mL
Cmax [1, 20]: 39000 ng/mL
Kp [1, 20]: 20.6
Tmax [1, 20]: 120 min
AUC(0-t) ([1]; BALB/c, mouse, spleen, iv, 20 mg/kg, AUC0-t, 20 mg/kg IV, 0–1440 min): 293 µg·h/mL
AUC(0-inf) [1, 21]: 92.9 µg·h/mL
Cmax [1, 21]: 13500 ng/mL
Kp [1, 21]: 5.94
Tmax [1, 21]: 30 min
AUC(0-t) ([1]; BALB/c, mouse, thymus, iv, 20 mg/kg, AUC0-t, 20 mg/kg IV, 0–1440 min): 84.5 µg·h/mL
Kp ([1]; BALB/c, mouse, tumor (CT26), intravenous, 20 mg/kg): 8.68
AUC(0-inf) [1, 22]: 140 µg·h/mL
Cmax [1, 22]: 13100 ng/mL
Tmax [1, 22]: 60 min
AUC(0-t) ([1]; BALB/c, mouse, tumor (CT26), iv, 20 mg/kg, AUC0-t, 20 mg/kg IV, 0–1440 min): 124 µg·h/mL
Cmax ([1]; Plasma, 20 mg/kg IV, observed, mean (SD)): 13.3 (4.91) μg/mL
AUC0-∞ ([1]; plasma, 20 mg/kg IV): 906 µg·min/mL
Tmax ([1]; plasma, 20 mg/kg IV): 5 min
AUC0-t/dose [1, 23]: 42.7
AUC0-∞ /dose [1, 23]: 45.3
AUC0–360/dose [1, 23]: 29.6
AUCextrap [1, 23]: 5.75%
Tlast [1, 23]: 1440 min
0–24 h feces [1, 24]: 4.13 % dose
0–24 h urine [1, 24]: 48.4 % dose
fraction unbound at 24 h, 300 ng/mL [2]: 0.028
fraction unbound at 24 h, 100000 ng/mL [2]: 0.0427
Compound: CNCc1ccc(-c2cc(-c3nc(-c4ccc(S(=O)(=O)C(C)C)cc4)cnc3N)on2)cc1 [berzosertib]
clinically associated toxicities [3]: bone marrow toxicities including neutropenia, thrombocytopenia, leukocytopenia, lymphocytopenia, and anemia
efflux transporter substrate [4]: substrate
